IDH1 mut inh = inhibitors of IDH1 R132H reductase, primary screen, biochemical, plate reader, single point; diaphorase/resazurin fluorescence, 60 min; Isocitrate dehydrogenase [NADP] cytoplasmic (Homo sapiens), O75874; AID 624101, 2012; inhibition, % at 10 µM; actives 0.18% (n = 70,000); in the data active = inhibition above about 34%; inconclusive = no clear call, values can overlap the other calls; inactive = below about 11%;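 note: 0% = DMSO and 100% = no enzyme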
Target sequence (O75874 whole entry R132H): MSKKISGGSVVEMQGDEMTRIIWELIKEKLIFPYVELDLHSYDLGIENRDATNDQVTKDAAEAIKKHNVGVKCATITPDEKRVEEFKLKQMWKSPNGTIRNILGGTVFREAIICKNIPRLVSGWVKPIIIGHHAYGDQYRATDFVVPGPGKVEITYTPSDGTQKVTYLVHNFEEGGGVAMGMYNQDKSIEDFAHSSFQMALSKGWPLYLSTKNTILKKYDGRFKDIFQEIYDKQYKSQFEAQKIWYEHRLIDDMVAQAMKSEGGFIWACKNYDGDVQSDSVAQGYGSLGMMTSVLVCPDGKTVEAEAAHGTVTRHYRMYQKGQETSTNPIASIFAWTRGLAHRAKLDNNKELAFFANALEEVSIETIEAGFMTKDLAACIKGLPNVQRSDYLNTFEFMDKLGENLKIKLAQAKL
Pf Dd2 inh = P. falciparum Dd2 growth inhibitors, primary screen, SYBR Green fluorescence, single dose replicates; 72 h; stronger effect = lower value; actives 2.3% (n = 94,000); activity change, % at 10 µM; in the data active = activity change below about -80%; inconclusive = no clear call, values can overlap the other calls
GASC1 inh = inhibitors of GASC-1 (KDM4C) histone demethylase, primary screen, biochemical, single concentration HTS. actives 0.15% (n = 96,000). inhibition, % at 12.5 µM. GST-KDM4C 2-372, H3K9me3 peptide, LANCE TR-FRET. AID 720574, 2013;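 active = mean replicate inhibition above about 25%, with at least 55% of replicates also reaching it, limit read from the data, passing the limit was not always enough; inconclusive = only one of those two conditions met; inactive = neither condition met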
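System – N-terminal GST-fused human GASC-1 (KDM4C) fragment, residues 2-372 · Input – enzyme final amount 10 nM · Technique – LANCE TR-FRET, Eu antibody, ULight-streptavidin, EDTA, ex 340 nm, em 618/671 nm · Medium – HEPES buffer, pH 7.5, plus ascorbate · Incubation – enzyme reaction 30 min, then detection 60 min, both room temperature · Reagent – H3K9me3 peptide with Fe(II)/2OG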
T cruzi growth-1 = T. cruzi intracellular proliferation inhibitors, primary screen, cell-based, beta-gal Tulahuen parasites, NIH3T3 host, luminescence | actives 5.9% (n = 77,000) | T. cruzi beta-gal in NIH3T3, GalScreen luminescence, 90 h | inhibition, % at 8.34 µM;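 active = mean inhibition above about 93%, with at least 55% of replicates each passing it, limit read from the data, passing the limit was not always enough; inconclusive = only one of those two conditions holds; inactive = neither condition holds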
T cruzi growth-2 = T. cruzi intracellular proliferation inhibitors, confirmation, cell-based, NIH3T3 host, beta-gal parasite, luminescence, cherry-pick; shares compounds with T cruzi growth-1; T. cruzi beta-gal in NIH3T3, GalScreen luminescence, 90 h; inhibition, % at 8.35 µM; actives 72% (n = 5,600); AID 651739, 2012;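 active = mean replicate inhibition above about 95% and at least 55% of replicates individually reaching it, limit read from the data; inconclusive = only one of the two criteria is met; inactive = neither criterion is met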
T cruzi growth-3 = inhibitors of intracellular T. cruzi replication, confirmation, NIH3T3 host cells, beta-gal parasites, cherry-pick, set 2; inhibition, % at 2.09 µM; AID 651740, 2012; actives 21% (n = 5,600); T. cruzi beta-gal in NIH3T3, GalScreen luminescence, 90 h; shares compounds with T cruzi growth-1;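 active = mean inhibition above about 95%, with at least 55% of replicates also reaching it, limit read from the data; inconclusive = meets just one of the two conditions; inactive = meets neither condition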;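 note: plate controls were neutral control median for no effect and positive control median for full effect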
3T3 cytotox = cytotoxicity in mouse NIH/3T3 fibroblasts, confirmation, cytotoxicity control for T. cruzi proliferation inhibitor project, cell-based, cherry-pick, single point; shares compounds with T cruzi growth-1; NIH/3T3 viability, CellTiter-Glo ATP luminescence, 90 h; cytotoxicity (signal decrease), % at 8.35 µM; actives 14% (n = 5,600); AID 651742, 2012;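 active = mean signal decrease across replicates above about 35% based on untreated-well scatter, with enough replicates individually passing, limit read from the data; inconclusive = no rule stated though some were filed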;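 note: 0% = median of neutral control wells and 100% = median of positive control wells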
NIH3T3 tox 2 = NIH/3T3 fibroblast cytotoxicity, confirmation, cytotoxicity control, cell-based, cherry-pick, single point, set 2; shares compounds with T cruzi growth-1; NIH/3T3 viability, CellTiter-Glo ATP luminescence, 90 h; inhibition, % at 24.9 µM; actives 56% (n = 5,600);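 active = mean loss of cell viability signal at or above a set limit, and enough replicates individually reaching it; inconclusive = meets only the mean limit or only the replicate share; inactive = meets neither condition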;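 note: 0% = median of neutral control wells and 100% = median of positive control wells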
Active calls of the source: *; u = inconclusive; x = no result given. In the library only some 5.9% were active in any assay of this set; here they are far more common.

SMILES	IDH1 mut inh	Pf Dd2 inh	GASC1 inh	T cruzi growth-1	T cruzi growth-2	T cruzi growth-3	3T3 cytotox	NIH3T3 tox 2
C[C@H](CO)N1C[C@H](C)[C@H](CN(C)Cc2ccccc2)Oc2cc(C#Cc3ccccn3)ccc2S1(=O)=O	0	-78	-6	107*	109*	90	4	-7
Cc1ccc(S(=O)(=O)Nc2ccc3c(c2)C(=O)N([C@@H](C)CO)C[C@@H](C)[C@@H](CN(C)S(=O)(=O)c2ccc(Cl)cc2)OCCCC[C@@H](C)O3)cc1	x	-69	1	47	x	x	x	x
C/C=C/c1ccc([C@H]2[C@@H](CO)N3CCCCN(C(=O)Nc4ccc(OC)cc4)C[C@H]23)cc1	x	-17	0	u	85	10	-1	90*
COc1cccc(-c2ccc([C@@H]3[C@@H](CO)N4CCCCN(S(=O)(=O)c5cccs5)C[C@@H]34)cc2)c1	x	35	-2	97*	60	-3	21	25*
C[C@@H]1CCCCO[C@@H](CN(C)C(=O)CCC(F)(F)F)[C@@H](C)CN([C@H](C)CO)C(=O)c2cc(NS(=O)(=O)c3ccccc3)ccc2O1	-2	-4	-3	-5	x	x	x	x
OC[C@H]1[C@@H](c2ccc(-c3ccccc3)cc2)[C@H]2CN(Cc3cncnc3)CCCCN21	x	-5	1	62	x	x	x	x
C[C@@H]1CN([C@H](C)CO)S(=O)(=O)c2ccc(C#CC3CCCC3)cc2O[C@H]1CN(C)S(C)(=O)=O	-6	-10	-1	43	x	x	x	x
O=C([C@@H]1[C@@H](CO)[C@@H]2Cn3c(cccc3=O)[C@H]1N2CC1CC1)N1CCc2ccccc2C1	x	x	0	121*	-8	-10	18	12
COc1ccc(C#Cc2cnc3c(c2)C(=O)N([C@@H](C)CO)C[C@@H](C)[C@@H](CN(C)C(=O)CC2CC2)O3)cc1	0	-60	-2	56	x	x	x	x
CCCOc1ccc(Oc2nc(NCC)nc(OC)n2)nn1	1	x	x	x	x	x	x	x
CCC(=O)N(C)C[C@@H]1Oc2cc(C#CC3CCCCC3)ccc2S(=O)(=O)N([C@H](C)CO)C[C@H]1C	x	-37	-4	82	x	x	x	x
COc1cc(C(=O)OC[C@@]2(O)CO[C@H](OC3C(CO)OC(OC(C)/C=C/C4(O)C(C)CC(O)CC4(C)C)C(O)C3O)[C@@H]2O)cc(OC)c1O (stereo partly specified)	-1	x	x	x	x	x	x	x
O=C(CC1NCCNC1=O)Nc1ccc(Cl)cc1 (stereo unspecified)	1	x	x	x	x	x	x	x
C[C@H]1CN([C@@H](C)CO)S(=O)(=O)c2ccc(C#CC3CC3)cc2O[C@H]1CN(C)C(=O)c1ccncc1	0	-49	2	110*	96*	81	13	30*
CCCNC(=O)N(C)C[C@@H]1Oc2cc(-c3ccncc3)ccc2S(=O)(=O)N([C@H](C)CO)C[C@H]1C	-1	-1	0	107*	87	76	1	13
O=C(COc1ccc([N+](=O)[O-])cc1)Nc1ccc2oc(-c3ccc(F)cc3Cl)nc2c1	0	x	x	x	x	x	x	x
Cc1ccc(Cl)cc1NC(=O)C(C)n1nc(C)c([N+](=O)[O-])c1C (stereo unspecified)	0	x	x	x	x	x	x	x
Cc1ccc(-c2ccc3c(c2)O[C@H](CN(C)C(=O)C2CCCCC2)[C@@H](C)CN([C@@H](C)CO)S3(=O)=O)cc1	x	-41	-2	123*	102*	100*	3	104*
C[C@H](CO)N1C[C@H](C)[C@@H](CN(C)Cc2ccc(-c3ccccc3)cc2)Oc2c(NC(=O)NC3CCCCC3)cccc2C1=O	x	-39	x	105*	106*	89	-30	104*
N#Cc1cccc(-c2ccc([C@@H]3[C@H]4CN(C(=O)Nc5cccc(F)c5)CCCCN4[C@H]3CO)cc2)c1	x	-40	-1	93	x	x	x	x

Screening data deposited in PubChem BioAssay by Broad Institute.
